ChEMBL document CHEMBL3272214, “2-Deaminoactinomycin D, synthesis and interaction with deoxyribonucleic acid” (J Med Chem, 1977)
Calls of active or inactive are those of the source. The rule behind the calls is not given here. *1 amine or outer side, *2 acyl side, *3 side chain or, on linkers, in order; H or OH if unused. Where a SMILES comes first, the peptide text is derived from it. Bridges are numbered along the chain shown (N, C = ends). Roman numbers before positions name the chains, in order. [ ]: non-standard residue; d: D form. Actinocin(1to9) = Cc1c2oc3c(C)ccc(C(=O)[*:2])c3nc-2c(C(=O)[*:1])c(N)c1=O; NMeV = CN[C@H](C(=O)O)C(C)C; Sar = CNCC(=O)O

Legend:
Escherichia coli = assay: Induction of Escherichia coli omega enzyme-mediated relaxation of Escherichia coli (RR1) pBR313 closed circular DNA at 40 X 10^-12 mol preincubated for 10 mins followed by enzyme-addition measured after 30 mins by agarose gel electrophoretic analysis
Summary of the method: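 Plasmid pBR313 was isolated from E. coli RR1 cleared lysate by agarose A50 gel filtration. 1.10 μg DNA in 80 mM potassium phosphate pH 7.6, 3 mM MgCl2, 1 mM EDTA was preincubated with drug (40×10⁻¹² mol) for 10 min at 37 °C. About 300 units of ω enzyme were added for 30 min. The reaction was stopped with EDTA and phenol/chloroform extracted. Read-out was 0.7% agarose slab gel electrophoresis with ethidium staining, compared with ethidium bromide.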

P388 [1] = assay: Antitumor activity against mouse P388 cells allografted in mouse assessed as increase in life span at 0.108 mg/kg administered qd on day 1, 5 and 9 relative to control; format: functional; conditions: P388, 24 h
Summary of the method: (§1)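 In vivo testing in tumour-bearing mice was run by the NCI Division of Cancer Treatment. Drug was given on a QD 1, 5, 9 schedule, and 15 mg/kg was the highest dose tested. Toxicity was judged by weight loss of treated animals. Activity is expressed as % increase in life-span (ILS) over untreated tumour-bearing controls.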

L1210 [2] = assay: Inhibition of DNA synthesis in mouse L1210 cells assessed as [3H]-thymidine incorporation preincubated for 3 hrs before [3H]-thymidine addition measured after 1 hr by scintillation spectrometric analysis; format: functional; conditions: read-out: ED50 (the source's name)
Summary of the method: (§2)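 L1210 cell assay run by a previously described method. Compounds were dissolved in Me2SO and diluted in growth medium to a final 1% Me2SO. The value reported is ED50.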

L1210 [3] = assay: Inhibition of RNA synthesis in mouse L1210 cells assessed as [3H]-uridine incorporation preincubated for 3 hrs before [3H]-uridine addition measured after 1 hr by scintillation spectrometric analysis; format: functional; conditions: read-out: ED50 (the source's name); summary of the method: as §2
Calf thymus DNA [4] = assay: Binding affinity to calf thymus DNA assessed as change in melting temperature at 5.2 X 10^-6 M by thermal denaturation assay; format: nucleic-acid assay; conditions: Bos taurus
Summary of the method: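 Calf thymus DNA filtered, concentration set by A259 (ε 6800). Drug in Me2SO diluted into 0.01 M phosphate pH 7.0. Final: drug 5.2×10⁻⁶ M, DNA 5.2×10⁻⁵ M (P), EDTA 1×10⁻⁵ M, 5% Me2SO. Equilibrated at 50 °C, then heated at 18 °C/h while absorbance was recorded. Tm corrected for volume expansion, temperature lag and baseline. ΔTm = Tm(complex) − Tm(DNA).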

Calf thymus DNA [5] = assay: Binding affinity to calf thymus DNA at 10:1 DNA to drug molar ratio by circular dichroism spectroscopic analysis; format: nucleic-acid assay; conditions: Bos taurus
Calf thymus DNA [6] = assay: Binding affinity to calf thymus DNA by NMR spectroscopic analysis; format: nucleic-acid assay; conditions: Bos taurus
P388 [7] = assay: Antitumor activity against mouse P388 cells allografted in mouse assessed as increase in life span at 1.94 mg/kg administered qd on day 1, 5 and 9 relative to control; format: functional; conditions: P388, 24 h; summary of the method: as §1
P388 [8] = assay: Antitumor activity against mouse P388 cells allografted in mouse assessed as increase in life span at 15 mg/kg administered qd on day 1, 5 and 9 relative to control; format: functional; conditions: P388, 24 h; summary of the method: as §1
Mus musculus = assay: Toxicity in mouse allografted with mouse P388 cells assessed as weight loss at 1.94 to 15 mg/kg administered qd on day 1, 5 and 9; format: organism-based; parameters: dose 1.94-15 mg/kg
Summary of the method: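 Mice were dosed on a QD 1, 5, 9 schedule at doses up to 15 mg/kg. Toxicity was judged by weight loss of treated animals.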

Row | Compound | Activity (Escherichia coli) | ILS at 0.108 mg/kg (P388 [1]) | EC50 (L1210 [2]) | EC50 (L1210 [3]) | ΔTm (Calf thymus DNA [4]) | Activity (Calf thymus DNA [5]) | Activity (Calf thymus DNA [6]) | ILS at 1.94 mg/kg (P388 [7]) | ILS at 15 mg/kg (P388 [8]) | Activity (Mus musculus)
1 | CC[n+]1c(-c2ccccc2)c2cc(N)ccc2c2ccc(N)cc21 | Active |  |  |  |  |  |  |  |  | 
2 | Cc1c2oc3c(C)ccc(C(=O)N[C@@H]4C(=O)N[C@H](C(C)C)C(=O)N5CCC[C@H]5C(=O)N(C)CC(=O)N(C)[C@@H](C(C)C)C(=O)O[C@@H]4C)c3nc-2c(C(=O)N[C@@H]2C(=O)N[C@H](C(C)C)C(=O)N3CCC[C@H]3C(=O)N(C)CC(=O)N(C)[C@@H](C(C)C)C(=O)O[C@@H]2C)c(N)c1=O [DACTINOMYCIN] (I: T[dV]P[Sar][NMeV] / II: T[dV]P[Sar][NMeV]; ester I:1-I:C, II:1-II:C; linker I:N-II:N via Actinocin(1to9)) | Active | 100% | 0.4 µM | 0.009 µM | 7.1 °C |  |  |  |  | 
3 | Cc1c2oc3c(C)ccc(C(=O)N[C@@H]4C(=O)N[C@H](C(C)C)C(=O)N5CCC[C@H]5C(=O)N(C)CC(=O)N(C)[C@@H](C(C)C)C(=O)O[C@@H]4C)c3nc-2c(C(=O)N[C@@H]2C(=O)N[C@H](C(C)C)C(=O)N3CCC[C@H]3C(=O)N(C)CC(=O)N(C)[C@@H](C(C)C)C(=O)O[C@@H]2C)c(O)c1=O |  |  | > 100 µM | 24 µM | 0 °C |  |  |  |  | 
4 | Cc1c2oc3c(C)ccc(C(=O)N[C@@H]4C(=O)N[C@H](C(C)C)C(=O)N5CCC[C@H]5C(=O)N(C)CC(=O)N(C)[C@@H](C(C)C)C(=O)O[C@@H]4C)c3nc-2c(C(=O)N[C@@H]2C(=O)N[C@H](C(C)C)C(=O)N3CCC[C@H]3C(=O)N(C)CC(=O)N(C)[C@@H](C(C)C)C(=O)O[C@@H]2C)c(Cl)c1=O | Active |  | 86 µM | 13 µM | 1.6 °C | Active |  |  |  | 
5 | Cc1c2oc3c(C)ccc(C(=O)N[C@@H]4C(=O)N[C@H](C(C)C)C(=O)N5CCC[C@H]5C(=O)N(C)CC(=O)N(C)[C@@H](C(C)C)C(=O)O[C@@H]4C)c3nc-2c(C(=O)N[C@@H]2C(=O)N[C@H](C(C)C)C(=O)N3CCC[C@H]3C(=O)N(C)CC(=O)N(C)[C@@H](C(C)C)C(=O)O[C@@H]2C)cc1=O | Active |  | 63 µM | 0.7 µM | 9.9 °C | Active | Active | 46% | 92% | Non-toxic
6 | COc1cccc2c1C(=O)c1c(O)c3c(c(O)c1C2=O)C[C@@](O)(C(C)=O)C[C@@H]3O[C@H]1C[C@H](N)[C@H](O)[C@H](C)O1 | Active |  |  |  |  |  |  |  |  | 
